In ChEMBL document CHEMBL1156469 (2007):
The source made the active and inactive calls. The rule behind the calls is not given here.

System: Rattus norvegicus
Assay: Antiapoptotic activity against osteoblasts in ovariectomized Wistar rat at 0.1 mg/kg after 10 weeks
Format: functional, organism-based
Design: dose 0.1 mg/kg
Outline: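 After 10 weeks, lumbar vertebrae were removed. Apoptotic osteoblasts were detected by TUNEL staining (Klenow FragEL) in undecalcified, plastic-embedded sections. Values are means ± S.D.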

Question: Which Activity does the source give for `C[C@]12CC[C@@H]3c4ccc(O)cc4CC[C@H]3[C@@H]1CC[C@@H]2O` here?
Answer: Active
